Test results taken from ChEMBL document CHEMBL5346888, “Insight into non-nucleoside triazole-based systems as viral polymerases inhibitors” (Eur J Med Chem, 2023).

Columns and labels:
[1] = Selectivity index, ratio of CC50 for cytotoxicity against African green monkey Vero E6 cells assessed as reduction in cell viability to EC50 for antiviral activity against SARS-CoV-2 infected in African green monkey Vero E6 cells assessed as inhibition of virus growth; format: toxicity, cell-based, Vero C1008; settings: read-out: Ratio CC50/EC50
SARS-CoV-2 = assay: Antiviral activity against SARS-CoV-2 infected in African green monkey Vero E6 cells assessed as inhibition of virus growth; format: functional, organism-based; settings: Severe acute respiratory syndrome coronavirus 2, Vero C1008
[2] = Cytotoxicity against human MT4 cells assessed as reduction in cell viability; format: toxicity, cell-based
Method in brief: (§1)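 MT-4 cells infected with wild-type HIV-1 IIIB, or with RES056 (K103N + Y181C double RT mutant) for the SI ratio line. Antiviral activity and cytotoxicity were both read by the tetrazolium (MTT) colorimetric method. […] SI was calculated as CC50/EC50.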

[3] = target: Hepatitis C virus NS5B RNA-dependent RNA polymerase (Hepatitis C virus, UniProt Q8JXU8); assay: Inhibition of Hepatitis C virus NS5B polymerase; design: species or system Hepacivirus hominis
Hepatitis C virus = assay: Antiviral activity against HCV assessed as reduction in viral growth; format: functional, organism-based, Hepacivirus hominis
Huh-7 = assay: Anticancer activity against human Huh-7 cells measured after 72 hrs; format: functional, cell-based; settings: Huh-7, 72 h
[4] = target: Hepatitis C virus NS5B RNA-dependent RNA polymerase (Hepatitis C virus) (UniProt Q8JXU8); assay: Inhibition of Hepatitis C virus NS5B polymerase at 100 uM relative to control; settings: Hepacivirus hominis
[5] = Selectivity index, ratio of CC50 for cytotoxicity against human MT4 cells assessed as reduction in cell viability to EC50 for antiviral activity against HIV-1 RES056 infected in human MT4 cells; format: toxicity, cell-based; settings: read-out: Ratio CC50/EC50; method in brief: as §1
[6] = Selectivity index, ratio of CC50 for cytotoxicity against human MT4 cells assessed as reduction in cell viability to EC50 for antiviral activity against wild type HIV-1 IIIB infected in human MT4 cells; format: toxicity, cell-based; settings: read-out: Ratio CC50/EC50; method in brief: as §1
[7] = system: Human immunodeficiency virus 1; assay: Antiviral activity against wild type HIV-1 IIIB infected in human MT4 cells assessed as reduction in virus-induced cytopathicity by MTT assay; format: functional, organism-based; settings: Human immunodeficiency virus 1, IIIB; method in brief: as §1
[8] = system: Human immunodeficiency virus 1; assay: Antiviral activity against HIV-1 harboring K103 N/Y181C double mutant infected in human HeLa cells assessed as reduction in viral growth; format: functional, organism-based; settings: Human immunodeficiency virus 1, HeLa
[9] = system: Human immunodeficiency virus 1; assay: Antiviral activity against wild type HIV-1 infected in human HeLa cells assessed as reduction in viral growth; format: functional, organism-based; settings: Human immunodeficiency virus 1, HeLa
Influenza A virus [10] = assay: Antiviral activity against influenza A H1N1 infected in MDCK cells assessed as reduction in viral replication by plaque reduction assay; format: functional, organism-based
[11] = Selectivity index, ratio of CC50 for cytotoxicity against dog MDCK cells assessed as reduction in cell viability by MTT assay to EC50 for antiviral activity against influenza A H1N1 infected in MDCK cells assessed as reduction in viral replication by plaque reduction assay; format: toxicity, cell-based; settings: read-out: Ratio CC50/EC50
Influenza A virus [12] = assay: Antiviral activity against Influenza A virus H9N2 infected in MDCK cells assessed as inhibition of viral replication; format: functional, organism-based
[13] = Cytotoxicity against dog MDCK cells assessed as reduction in cell viability by MTT assay; format: toxicity, cell-based, Canis lupus familiaris
[14] = Antiviral activity against RSV B infected in human HEp-2 cells assessed as inhibition of virus-induced cytopathogenic effect; format: functional, cell-based; settings: human respiratory syncytial virus
Human orthopneumovirus = assay: Antiviral activity against RSV A infected in human HEp-2 cells assessed as inhibition of virus-induced cytopathogenic effect; format: functional, organism-based; settings: human respiratory syncytial virus
[15] = Selectivity index, ratio of CC50 for cytotoxicty against human Huh-7 cells to EC50 for antiviral activity against HCV infected in human Huh-7 cells assessed as reduction in viral infection; format: toxicity, cell-based; settings: read-out: Ratio CC50/EC50
[16] = Cytotoxicity against dog MDCK cells assessed as reduction in cell viability; format: toxicity, cell-based, Canis lupus familiaris
[17] = system: Human immunodeficiency virus 1; assay: Antiviral activity against HIV-1 harboring reverse transcriptase Y181C mutant infected in human MT4 cells assessed as reduction in virus-induced cytopathic effect; format: functional, organism-based; settings: Human immunodeficiency virus 1, MT4
[18] = system: Human immunodeficiency virus 1; assay: Antiviral activity against HIV-1 harboring reverse transcriptase E138K mutant infected in human MT4 cells assessed as reduction in virus-induced cytopathic effect; format: functional, organism-based; settings: Human immunodeficiency virus 1, MT4
[19] = system: Human immunodeficiency virus 1; assay: Antiviral activity against HIV-1 harboring reverse transcriptase K103N mutant infected in human MT4 cells assessed as reduction in virus-induced cytopathic effect; format: functional, organism-based; settings: Human immunodeficiency virus 1, MT4
[20] = system: Human immunodeficiency virus 1; assay: Antiviral activity against HIV-1 harboring reverse transcriptase F227L/V106A double mutant infected in human MT4 cells assessed as reduction in virus-induced cytopathic effect; format: functional, organism-based; settings: Human immunodeficiency virus 1, MT4
[21] = system: Human immunodeficiency virus 1; assay: Antiviral activity against HIV-1 harboring reverse transcriptase Y188L mutant infected in human MT4 cells assessed as reduction in virus-induced cytopathic effect; format: functional, organism-based; settings: Human immunodeficiency virus 1, MT4
CYP2D6 = CYP2D6 (Homo sapiens, UniProt P10635); assay: Inhibition of CYP2D6 (unknown origin); format: ADME
[22] = Cytotoxicity against human HeLa cells assessed as reduction in cell viability incubated for 48 hrs by cellTiter-glo assay; format: toxicity, cell-based
[23] = system: Human immunodeficiency virus 1; assay: Antiviral activity against HIV-1 harboring K103N/Y181C double mutant infected in human HeLa cells assessed as reduction in viral growth incubated for 48 hrs by bright-glo luciferase assay; format: functional, organism-based; settings: Human immunodeficiency virus 1, HeLa
[24] = system: Human immunodeficiency virus 1; assay: Antiviral activity against wild type HIV-1 infected in human HeLa cells assessed as reduction in viral growth incubated for 48 hrs by bright-glo luciferase assay; format: functional, organism-based; settings: Human immunodeficiency virus 1, HeLa

Sequence of Hepatitis C virus NS5B RNA-dependent RNA polymerase (Q8JXU8 whole entry): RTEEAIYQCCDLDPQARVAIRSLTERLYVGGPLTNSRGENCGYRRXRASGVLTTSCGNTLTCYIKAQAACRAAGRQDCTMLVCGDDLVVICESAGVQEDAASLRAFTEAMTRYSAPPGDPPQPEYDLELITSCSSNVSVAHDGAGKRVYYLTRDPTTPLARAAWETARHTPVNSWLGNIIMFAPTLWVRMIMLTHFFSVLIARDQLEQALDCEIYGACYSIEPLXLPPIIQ
Sequence of Hepatitis C virus NS5B RNA-dependent RNA polymerase (Hepatitis C virus) (Q8JXU8 as listed by the source): as the sequence (Q8JXU8 whole entry) above
Sequence of CYP2D6 (P10635 whole entry): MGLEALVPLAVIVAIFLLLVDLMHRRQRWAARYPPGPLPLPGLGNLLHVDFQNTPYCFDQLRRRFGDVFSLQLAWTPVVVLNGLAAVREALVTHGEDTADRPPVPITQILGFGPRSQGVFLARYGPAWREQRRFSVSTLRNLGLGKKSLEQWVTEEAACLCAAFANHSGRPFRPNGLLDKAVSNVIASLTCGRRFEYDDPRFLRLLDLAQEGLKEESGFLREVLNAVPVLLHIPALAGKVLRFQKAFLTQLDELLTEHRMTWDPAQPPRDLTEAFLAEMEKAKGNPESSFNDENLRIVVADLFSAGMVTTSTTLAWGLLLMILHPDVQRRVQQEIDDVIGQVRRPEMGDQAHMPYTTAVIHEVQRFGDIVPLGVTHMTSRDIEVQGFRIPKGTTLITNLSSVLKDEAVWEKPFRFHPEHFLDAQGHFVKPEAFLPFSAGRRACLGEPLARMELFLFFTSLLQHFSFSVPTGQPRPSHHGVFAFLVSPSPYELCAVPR

SMILES: COc1ccc(-n2cc(COC(=O)c3cnccn3)nn2)cc1
- selectivity ratio [1]: 3.2
- IC50 (SARS-CoV-2): 120 nM

SMILES: Cc1ccnc2c1NC(=O)c1cccnc1N2C1CC1 [NEVIRAPINE]
- CC50 [2]: > 15000 nM

SMILES: Cc1cc(C)n2nc(CC3=C(O)CC(CCc4ccc(C(C)(C)C#N)c(F)c4)(C4CCCC4)OC3=O)nc2n1 (stereo unspecified)
- IC50 [3]: 3 nM
- EC50 (Hepatitis C virus): 15 nM

SMILES: CCc1cccc2c3c([nH]c12)C(CC)(Cc1n[nH]c(=S)n1C)OCC3 (stereo unspecified)
- EC50 (Huh-7): 4290 nM
- inhibition [4]: 78.9%
- IC50 [3]: 14800 nM

SMILES: Cc1cc(C)c(Oc2cc(Nc3ccc(C#N)cc3)ncc2C(=O)NCc2cn(CC(=O)N3CCOCC3)nn2)c(C)c1
- selectivity ratio [5]: 12
- selectivity ratio [6]: 9280
- EC50 [7]: 20 nM

SMILES: NC(=O)c1nc(F)cnc1O
- selectivity ratio [1]: 3.8
- IC50 (SARS-CoV-2): 1380 nM

SMILES: Cc1cc(C)c(Oc2cc(Nc3ccc(C#N)cc3)ncc2C(=O)NCc2cn(CC(=O)N3CCCC3)nn2)c(C)c1
- selectivity ratio [5]: 41
- selectivity ratio [6]: 2100
- EC50 [7]: 20 nM

SMILES: O=C(OCc1cn(-c2ccc(F)cc2)nn1)c1cnccn1
- selectivity ratio [1]: 0.3
- IC50 (SARS-CoV-2): 12200 nM

SMILES: CCc1cc(CC[C@]2(C3CCCC3)CC(O)=C(Cc3nc4nc(C)cc(C)n4n3)C(=O)O2)cc(CC)n1 [FILIBUVIR]
- IC50 [3]: 7 nM

SMILES: Cc1ccc(NC(=O)CSc2nnc(C)n2-c2ccccc2)c(Br)c1
- EC50 [8]: 1300 nM
- EC50 [9]: 100 nM

SMILES: CCCCn1c(CC2(CC)OCCc3c2[nH]c2c(CC)cccc32)n[nH]c1=S (stereo unspecified)
- inhibition [4]: 72.3%
- IC50 [3]: 25400 nM

SMILES: COc1ccccc1-n1cc(COC(=O)c2cnccn2)nn1
- selectivity ratio [1]: 2.1
- IC50 (SARS-CoV-2): 1080 nM

SMILES: CCc1cccc2c3c([nH]c12)C(CC)(Cc1n[nH]c(=S)n1CC)OCC3 (stereo unspecified)
- inhibition [4]: 74.6%
- IC50 [3]: 21600 nM

SMILES: CCc1cccc2c3c([nH]c12)C(CC)(Cc1n[nH]c(=S)n1C1CCCCC1)OCC3 (stereo unspecified)
- inhibition [4]: 45.6%

SMILES: CCCn1c(CC2(CC)OCCc3c2[nH]c2c(CC)cccc32)n[nH]c1=S (stereo unspecified)
- inhibition [4]: 69%
- IC50 [3]: 26000 nM

SMILES: CCc1cccc2c3c([nH]c12)C(CC)(Cc1n[nH]c(=S)n1-c1ccccc1)OCC3 (stereo unspecified)
- inhibition [4]: 49.5%

SMILES: CCc1cc(CC[C@@]2(C3CCCC3)CC(O)=C(Cc3nc4nc(C)cc(C)n4n3)C(=O)O2)cc(CC)n1
- IC50 [3]: 12 nM

SMILES: Cc1cc(C)c(Oc2cc(Nc3ccc(C#N)cc3)ncc2C(=O)NCc2cn(CCC#N)nn2)c(C)c1
- selectivity ratio [5]: 17
- selectivity ratio [6]: 2040

SMILES: CCc1c(C)nc2nnc(-c3ccccc3Cl)n2c1O
- EC50 (Influenza A virus [10]): 550 nM
- selectivity ratio [11]: 227
- EC50 (Influenza A virus [12]): 90 nM
- CC50 [13]: 125000 nM

SMILES: COc1cc(-c2noc(-c3nnn(-c4ccccc4Cl)c3C)n2)cc(OC)c1OC
- EC50 [14]: 1000 nM
- EC50 (Human orthopneumovirus): 1000 nM

SMILES: C=CCn1c(CC2(CC)OCCc3c2[nH]c2c(CC)cccc32)n[nH]c1=S (stereo unspecified)
- inhibition [4]: 58.2%
- IC50 [3]: 40300 nM

SMILES: CCc1cccc2c3c([nH]c12)C(CC)(Cc1n[nH]c(=S)n1Cc1ccccc1)OCC3 (stereo unspecified)
- inhibition [4]: 3.78%

SMILES: O=C(OCc1cn(-c2ccccc2Cl)nn1)c1cnccn1
- selectivity ratio [1]: 3.7
- IC50 (SARS-CoV-2): 952 nM

SMILES: O=C(OCc1cn(-c2ccc(Cl)cc2)nn1)c1cnccn1
- selectivity ratio [1]: 1.7
- IC50 (SARS-CoV-2): 1150 nM

SMILES: O=C(CC(=O)c1nnc[nH]1)c1ccc(OCc2ccc(F)cc2)cc1
- selectivity ratio [15]: > 128

SMILES: COc1ccc(C(=O)Nc2nc3n(n2)C(c2ccccc2)C=C(C)N3)cc1 (stereo unspecified)
- CC50 [16]: > 250000 nM

SMILES: CCc1cc(CCC2(C3CCCC3)CC(O)=C(Cc3nc4nc(C)cc(C)n4n3)C(=O)O2)cc(CC)n1 (stereo unspecified)
- IC50 [3]: 16 nM

SMILES: CC(C)Nc1cccnc1N1CCN(C(=O)c2cc3cc(NS(C)(=O)=O)ccc3[nH]2)CC1 [DELAVIRDINE]
- EC50 [17]: 2460 nM
- selectivity ratio [6]: 733
- EC50 [18]: 51 nM
- EC50 [19]: 3000 nM
- EC50 [20]: 2270 nM
- EC50 [7]: 38 nM
- EC50 [21]: 840 nM

SMILES: CCC(C#N)(CC)c1ccc(CCC2(C3CCCC3)CC(O)=C(Cc3nc4nc(C)cc(C)n4n3)C(=O)O2)cc1F (stereo unspecified)
- IC50 (CYP2D6): > 6000 nM
- IC50 [3]: 5 nM

SMILES: O=C(OCc1cn(-c2ccc([N+](=O)[O-])cc2)nn1)c1cnccn1
- selectivity ratio [1]: 10.3
- IC50 (SARS-CoV-2): 477 nM

SMILES: Cc1cc(C)n2nc(CC3=C(O)CC(CCc4ccc(C(C)(C)O)c(F)c4)(C4CCCC4)OC3=O)nc2n1 (stereo unspecified)
- IC50 (CYP2D6): > 6000 nM
- IC50 [3]: 140 nM

SMILES: NS(=O)(=O)c1ccc(NC(=O)CSc2nnc(Br)n2-c2ccc(C3CC3)c3ccccc23)c(Cl)c1
- CC50 at 48 h [22]: ≥ 3000 nM
- EC50 [23]: 0.23 nM
- EC50 [24]: 0.14 nM
